bCat KO growth: beta-catenin-lacking colon tumor cell growth suppression. HCT116 beta-catenin knockout viability, CellTiter-Glo, 60 h; stronger effect = lower value. viability, % at 10 µM. hit rate 1.5% among 140,000. AID 818;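 active = viability at or under a set limit, the compound median less 4 SD, cut at about 6% in these data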
H69AR growth 86K: growth inhibitors of human H69AR lung tumor cells; H69AR lung tumor viability, ATP luminescence, 72 h; stronger effect = lower value; viability, % at 10 µM; hit rate 6% among 85,000; AID 598;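 active = viability at or below 40%; inactive = viability above 40%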;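 note: multidrug resistant small cell line overexpressing MRP-1 efflux transporter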
PTEN del growth: suppresses growth of cells with PTEN deletion | HCT116 PTEN-null viability, CellTiter-Glo, 60 h; stronger effect = lower value | viability, % at 10 µM | hit rate 1.2% among 140,000;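 active = viability at or below a set limit, 4 SD under the median of all tested compounds, cut at about 3.7% in these data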;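 note: PTEN knockout HCT116 line with beta catenin targeted HCT116 as companion control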
PTK2B oligo ant: Pyk2 (human) oligomerization antagonism; Q293 cells, Pyk2 FERM NanoBiT luminescence; stronger effect = lower value; hit rate 0.83% among 99,000; AID 1347419; Q14289; z-score (the deposit names both 25 µM and 10 µM);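 active = Z-score of -3 or lower, scaled per plate to the spread of control and sample wells; inactive = z-score above -3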;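 note: negative z-score means lost luminescence so less FERM oligomerization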
HUVEC inhibit: human endothelial cell proliferation inhibition. hit rate 1.1% among 86,000. viability, % at 10 µM (by protocol). HUVEC proliferation, CellTiter-Glo luminescence, 72 h; stronger effect = lower value;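 active = viability at or below 30%; inactive = viability above 30%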
Lung fibro prol: blocks proliferation of human lung fibroblasts; LL 47 human lung fibroblast viability, ATP luminescence; stronger effect = lower value; viability, % at 10 µM; hit rate 1.1% among 85,000;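 active = viability at or below 50% in the single dose screen; inactive = viability above 50%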;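 note: compound exposure lasted 72 h before the ATP readout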
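Times – overnight cell rest, 72 h compound treatment at 37 °C · Test system – human lung fibroblast line LL 47, low passage · Amount – 1,150 cells in each well · Controls – cell-only wells, no compound · Doses – 0.1% DMSO in all compound wells · Measured by – CellTiter-Glo luminescence · Buffer or medium – IMEM plus 15% FBS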
A number is an active result; 0 = inactive; - = no result shown. This excerpt belongs to a sample that is enriched for hits.

SMILES	bCat KO growth	H69AR growth 86K	PTEN del growth	PTK2B oligo ant	HUVEC inhibit	Lung fibro prol
COc1ccccc1/C=C/C=N/NC(=O)c1ccncc1	0	-	0	-	-	-
COCCOC(=O)c1c(NC(=O)CN2CCCc3ccccc32)sc(C(N)=O)c1C	0	-	0	-	-	-
COc1ccc(-c2n[nH]c3c2C(c2ccc(OC)c(OC)c2)N(c2ccccc2)C3=O)cc1 (stereo not given)	0	0	0	-3	0	0
Cc1nc2ccccc2nc(C)c1=NO	0	27	0	0	0	0
Cc1ccc(NC(=S)NN(C)c2cc(C)nc(C)n2)cc1	0	-	0	0	-	-
O=C(OCn1nnc2ccccc2c1=O)c1cn(-c2ccccc2)nc1-c1cccnc1	0	0	0	-4.1	0	0
CCc1ccc2c(c1)/C(=N/N(C)C(=S)NC)C(=O)N2	0	-	0	0	-	-
CCOc1ccc(CNC(=O)c2ccc(Sc3ccc(C)cc3)c(NC(C)=O)c2)cc1	0	-	0	-	-	-
O=C(NO)c1ccc(C(=O)N(C2CCCCC2)C2CCCCC2)cc1	0	14	0	0	0	0
Fc1ccc2c(c1)C1C=CCC1C(c1cc3c(cc1Br)OCO3)N2 (stereo not given)	0	-	0	0	-	-
Cc1ccccc1N1C(=O)CC(Sc2nnc(-c3ccccc3)o2)C1=O (stereo not given)	0	1.8	0	0	0	46
O=C(COc1c(Cl)cc(Cl)cc1Cl)c1ccc(Cl)cc1	0	-	0	-	-	-
Cc1ccc2nc(-c3ccc(O)cc3)c(Nc3ccc4c(c3)OCCO4)n2c1	0	0	0	-	0	0
CC(=O)Oc1c(/C=C(\C#N)C(N)=O)[nH]c2ccccc12	0	-	0	-	-	-
CCC(C)n1ncn(-c2ccc(N3CCN(c4ccc(OC)cc4)CC3)cc2)c1=O (stereo not given)	0	-	0	0	-	-
NC(=O)CC[C@H](NC(=O)c1ccc(F)cc1)C(=O)OCC(=O)Nc1ccc(N2CCOCC2)cc1	0	-	0	-	-	-
Cc1ncc(CCl)c2c1OC(C)(C)OC2	0	2.8	0	0	0	0
CCn1c(CCC(=O)Nc2nc3c(s2)CCCC3)nc2cc(S(=O)(=O)N(C)C)ccc21	0	0	0	0	0	0
COc1ccc(OC)c(/C=N/N(C)c2ccccc2)c1	0	0	0	0	0	0
Cc1cnc(NC(=O)c2ccc(-c3nc4ccccc4s3)o2)s1	0	28.3	0	0	0	0
CNc1ccc(/C=C/C(=O)c2cccc3ccccc23)cc1[N+](=O)[O-]	5.3	-	0	-	-	-
c1ccc(-n2cnc3cc(NCc4ccncc4)ccc32)cc1	0	0	0	-3.4	0	0
COc1ccc2c(c1)nc(SCC(=O)c1cccs1)n2C	0	-	0	0	-	-
COc1ccc(OC)c(C2=NOC(C(=O)NCc3ccco3)C2)c1 (stereo not given)	0	32.7	0	0	0	0
COc1cc(/C=C(/C(=O)c2cccs2)c2nc3ccccc3[nH]2)ccc1O	3.8	2.0	2.0	0	0	11
SMILES	bCat KO growth	H69AR growth 86K	PTEN del growth	PTK2B oligo ant	HUVEC inhibit	Lung fibro prol
CCc1noc(N)c1C(=O)Nc1ccc(F)c(Cl)c1	0	0	0	0	0	0
CC(C)OCCCN1C(=O)c2[nH]nc(-c3ccccc3O)c2C1c1cccc(Cl)c1 (stereo not given)	0	6.5	0	-3.2	5.7	0
CCNc1nc(C)c2cc(Br)c(=O)n(CC)c2n1	0	0	0	0	0	37
Cc1cccn2c(=O)c3cc(C(=O)NC(C)c4ccccc4)c(=N)n(CCCn4ccnc4)c3nc12 (stereo not given)	-	12	-	-	0	0
O=[N+]([O-])c1cc(Cl)ccc1Sc1cccc2cccnc12	0	0	0	0	0	0
COc1ccccc1/C=C/C(=O)c1c2c(c(C)[nH]c1=O)CCCC2	5.4	-	3.2	0	-	-
Cc1ccc(Nc2cc(C)nn2-c2nc(C)cc(=O)[nH]2)cc1	2.0	1.4	1.5	0	30	4.5
O=C1c2ccccc2-c2onc3ccc(NCc4ccco4)c1c23	0	34	0	0	0	0
Cc1cc(C)nc(SCC(=O)NC2=NN=C(c3ccc(Br)cc3)CS2)n1	1.5	-	2.8	0	-	-
CCCc1nc(SCC(=O)N2CCC(Cc3ccccc3)CC2)c2c(=O)n(C)c(=O)n(C)c2n1	0	0	1.4	-	3.2	0

From PubChem BioAssay
